In ChEMBL document CHEMBL1141180, “Synthesis and antiviral activity of helioxanthin analogues” (J Med Chem, 2005):

Tests used:
Human alphaherpesvirus 1 [1] = assay: Effective concentration to inhibit 50% of herpes simplex virus type 1 replication in a cell culture model; format: functional, organism-based
CCRF-CEM = assay: Cytotoxicity against CEM cell lines of human; format: functional; conditions: read-out: ID50 (the source's name)
Hepatitis C virus [2] = assay: Effective concentration to inhibit 50% of hepatitis C virus replication in a cell culture model; format: functional, organism-based, Hepacivirus hominis
How it was run: (§1)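 HCV replicon Huh-Luc/neo cells grown to confluence, then treated with varying drug concentrations in DMEM with 10% dFBS for 3 days. Medium was removed and cells lysed in passive lysis buffer, shaken 15 min at room temperature. Lysate was mixed with luciferase substrate and luminescence read immediately as the measure of replicon activity.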

Hepatitis B virus [3] = assay: Effective concentration to inhibit 50% of hepatitis B virus replication in a cell culture model; format: functional, organism-based
[4] = Effective concentration to inhibit 50% of cytomegalovirus (CMV) replication in a cell culture model; format: functional
MT2 = assay: Cytotoxicity against MT-2 cell lines of human; format: functional; conditions: read-out: ID50 (the source's name)
Human gammaherpesvirus 4 [5] = assay: Effective concentration to inhibit 50% of epstein Barr virus replication in a cell culture model; format: functional, organism-based
Human alphaherpesvirus 2 [6] = assay: Effective concentration to inhibit 50% of herpes simplex virus type 2 replication in a cell culture model; format: functional, organism-based
[7] = Effective concentration to inhibit 50% of human immunodeficiency virus replication in a cell culture model; format: functional
Hepatitis C virus [8] = assay: Percent inhibition against Hepatitis C virus replication in a cell culture model; format: functional, Hepacivirus hominis; how it was run: as §1
Human alphaherpesvirus 2 [9] = assay: Effective concentration to inhibit 50 % of Herpes simplex virus type 2 replication in a cell culture model; conditions: Oryctolagus cuniculus
Hepatitis B virus [10] = assay: Effective concentration to inhibit 50 % of hepatitis B virus replication in a cell culture model (3.4>10); format: functional, organism-based
Human alphaherpesvirus 2 [11] = assay: Effective concentration to inhibit 50 % of herpes simplex virus type 2 replication in a cell culture model;ND=Not determined; conditions: Oryctolagus cuniculus
Human alphaherpesvirus 1 [12] = assay: Effective concentration to inhibit 50 % of Herpes simplex virus type 1 replication in a cell culture model; format: functional, organism-based
Human gammaherpesvirus 4 [13] = assay: Effective concentration to inhibit 50 % of Epstein Barr virus replication in a cell culture model; format: functional, organism-based, epsteinBarr virus

SMILES	EC50 (Human alphaherpesvirus 1 [1]) [µM]	IC50 (CCRF-CEM) [µM]	EC50 (Hepatitis C virus [2]) [µM]	EC50 (Hepatitis B virus [3]) [µM]	EC50 [4] [µM]	IC50 (MT2) [µM]	EC50 (Human gammaherpesvirus 4 [5]) [µM]	EC50 (Human alphaherpesvirus 2 [6]) [µM]	EC50 [7] [µM]	Inhibition (Hepatitis C virus [8]) [%]	EC50 (Human alphaherpesvirus 2 [9]) [µM]	EC50 (Hepatitis B virus [10]) [µM]	EC50 (Human alphaherpesvirus 2 [11]) [µM]	EC50 (Human alphaherpesvirus 1 [12]) [µM]	EC50 (Human gammaherpesvirus 4 [13]) [µM]
NC(=O)c1cc2ccc3c(c2c(-c2ccc4c(c2)OCO4)c1C(=O)O)OCO3	0.15	8.4	3	0.8	0.45	5	9	< 0.1	> 5	–	–	–	–	–	–
NC(=O)c1cc2ccc3c(c2c(-c2ccc4c(c2)OCO4)c1C(N)=O)OCO3	> 50	> 100	> 10	> 10	–	> 100	> 20	> 50	> 100	–	–	–	–	–	–
O=c1[nH][nH]c(=O)c2c(-c3ccc4c(c3)OCO4)c3c4c(cc(Br)c3cc12)OCO4	16	28	3	> 10	–	> 100	> 20	> 20	2.5	45	–	–	–	–	–
O=C1OCc2c1cc1c(Br)cc3c(c1c2-c1ccc2c(c1)OCO2)OCO3	> 50	100	> 10	> 40	–	> 100	> 15	> 50	> 100	–	–	–	–	–	–
O=C1NCc2c1cc1c(Br)cc3c(c1c2-c1ccc2c(c1)OCO2)OCO3	6.5	38	10	> 10	–	54	> 20	> 20	> 54	–	–	–	–	–	–
O=C(O)c1cc2c(Br)cc3c(c2c(-c2ccc4c(c2)OCO4)c1CO)OCO3	> 50	46.5	–	> 18	> 20	50	> 20	> 50	> 50	–	–	–	–	–	–
O=C(O)c1cc2c(Cl)cc3c(c2c(-c2ccc4c(c2)OCO4)c1CO)OCO3	> 50	> 100	> 10	> 10	> 20	60	> 20	> 20	> 60	–	–	–	–	–	–
O=C1OCc2c1cc1c(I)cc3c(c1c2-c1ccc2c(c1)OCO2)OCO3	> 25	70	> 10	> 20	–	80	> 10	> 25	> 80	–	–	–	–	–	–
CCOC(=O)c1c(C(=O)OCC)c(-c2ccc3c(c2)OCO3)c2c3c(ccc2c1O)OCO3	> 50	39	> 10	> 10	–	15	> 10	–	> 15	–	> 50	–	–	–	–
O=C1OC(=O)c2c1cc1ccc3c(c1c2-c1ccc2c(c1)OCO2)OCO3	> 50	> 50	> 10	> 10	17.6	> 100	> 20	> 50	> 100	–	–	–	–	–	–
O=C1c2cc3ccc4c(c3c(-c3ccc5c(c3)OCO5)c2C(=O)N1CCCOCc1ccccc1)OCO4	> 50	> 100	10	–	–	> 100	> 5	> 50	> 100	62	–	–	–	–	–
O=C(O)c1cc2c(I)cc3c(c2c(-c2ccc4c(c2)OCO4)c1CO)OCO3	> 50	> 100	10	–	> 20	80	> 20	> 50	> 80	–	–	–	–	–	–
O=C1c2cc3ccc4c(c3c(-c3ccc5c(c3)OCO5)c2C(=O)N1CCCO)OCO4	> 30	27	> 10	> 20	8.1	22	> 5	> 30	> 22	–	–	–	–	–	–
O=C1OCc2c1cc1c(Cl)cc3c(c1c2-c1ccc2c(c1)OCO2)OCO3	23	27	> 10	> 60	8.8	50	> 20	> 25	> 50	–	–	–	–	–	–
O=C(O)c1cc2ccc3c(c2c(-c2ccc4c(c2)OCO4)c1CO)OCO3	9	30	10	–	2.5	10	> 20	25	> 10	–	–	> 3.4	–	–	–
Nc1nc2c(ncn2COCCO)c(=O)[nH]1 [ACYCLOVIR]	–	–	–	0.02	–	–	–	–	–	–	–	–	51	8	–
O=C1OCc2c1cc1ccc3c(c1c2-c1ccc2c(c1)OCO2)OCO3 [HELIOXANTHIN]	2	30	> 3	> 1	7.3	2.5	> 20	35	> 2.5	–	–	–	–	–	–
Nc1ccn([C@@H]2CS[C@H](CO)O2)c(=O)n1 [LAMIVUDINE]	–	–	–	–	–	–	–	–	–	–	–	–	–	–	0.4
